In ChEMBL document CHEMBL2163344, “Immunomodulatory properties of novel nucleotide oligomerization domain 2 (nod2) agonistic desmuramyldipeptides” (J Med Chem, 2012):
The source made the active and inactive calls. The calls are words filed in the database; no cut-off is given here.

Tested on: PBMC
Assay: Immunomodulatory activity in human PBMCs assessed as reduction in PMA/ionomycin-induced TNFalpha release at 20 uM incubated for 18 hrs by multiplexed cytokine assay
Assay type: functional, cell-based
Procedure, shortened: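 Ficoll-isolated human PBMC, 1 × 10^6 cells per well, treated with 20 μM compound (DMSO ≤0.1%) plus PMA 3.33 ng/mL and ionomycin 500 nM for 18 h at 37 °C, 5% CO2. Cell-free supernatant cytokines measured by CBA human inflammatory kit on a flow cytometer against recombinant standards. Reported as % of PMA/ionomycin-only release; duplicates, three experiments, three donors.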

CCOC(=O)CC[C@@H](NC(=O)[C@H](C)NC(=O)CNC(=O)c1cc2ccccc2[nH]1)C(N)=O
Activity: Active
